# “And” between values parts separate entries of the source, which are not always exact repeats. Identical values can stand only once.
# T1: S. aureus ClpP (caseinolytic protease) (S. aureus NCTC 8325), Q2G036
# T1 chain: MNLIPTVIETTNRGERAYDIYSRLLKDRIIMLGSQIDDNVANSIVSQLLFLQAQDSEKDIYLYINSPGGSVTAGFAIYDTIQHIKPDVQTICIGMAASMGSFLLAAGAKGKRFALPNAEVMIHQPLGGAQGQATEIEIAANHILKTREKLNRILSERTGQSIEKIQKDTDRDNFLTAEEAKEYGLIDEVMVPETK
# B1: S. aureus ClpP (caseinolytic protease), Q2G036 1-195 (enzyme)
# chain: T1 chain
# Legend:
# [1] = system: S. aureus biofilms (UAMS-1); experiment: Biofilm killing assay; format: cell-based; settings: 10 times the MIC, 24 hours, compared with the control
# Procedure, shortened: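 Overnight stationary UAMS-1 culture diluted 1:20 in BHI broth and grown 24 h at 37 °C in tissue-culture-treated 96-well plates. Wells PBS-washed twice, then exposed to test compound in fresh medium for 24 h. Washed again, biofilms disrupted by sonication in PBS, serially diluted, and spotted on BHI agar overnight at 37 °C for cfu counts. One-way ANOVA with Dunnett's test.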
# [2] = target: T1, S. aureus ClpP (caseinolytic protease) …; experiment: crystal structure; settings: remark: other sources report otherwise
# [3] = target: T1, S. aureus ClpP (caseinolytic protease) …; experiment: AUC; settings: remark: other sources report otherwise
Molecule,reduction in growth of mature S. aureus biofilms [1],stoichiometry N [2],stoichiometry N [3]
CO[C@H]1/C=C/O[C@@]2(C)Oc3c(C)c(O)c4c(O)c(c(/C=N/N5CCN(C)CC5)c(O)c4c3C2=O)NC(=O)/C(C)=C\C=C\[C@H](C)[C@H](O)[C@@H](C)[C@@H](O)[C@@H](C)[C@H](OC(C)=O)[C@@H]1C [rifampin],limited reduction,–,–
B1,–,14,14 and 7
